According to ChEMBL document CHEMBL3421564, “Synthesis and biological evaluation of indolyl-pyridinyl-propenones having either methuosis or microtubule disruption activity” (2015):
Activity calls are given as the source filed them. No cut-off for these calls is given here.

Experiments:
[1] = molecular target: T1, Tubulin (Homo sapiens) (UniProt P68371+Q9H4B7+P0DPH7+P68366+Q13509+Q71U36+P04350+Q3ZCM7+P07437+P68363+Q9BQE3+Q6PEY2+Q13885+Q9BVA1+Q9BUF5); assay: Inhibition of tubulin polymerization in human U251 cells at 3 uM after 4 hrs by immunoblot analysis; type: cell-based; conditions: U-251
How it was run: (§1)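 Seeded at 1.4 × 10^6 cells per 10 cm dish and treated one day later for 4 h, DMSO control. Cells scraped into 37 °C lysis buffer (100 mM PIPES pH 6.9, 5 mM MgCl2, 1 mM EGTA, 30% glycerol, detergents, 2 mM GTP, protease inhibitors) and spun at 100000g for 1 h at 37 °C. Pellet (polymer) and supernatant tubulin measured by anti-α-tubulin immunoblot with chemiluminescence. Polymer fraction expressed as % of DMSO control; mean ± S.D. of three experiments, two-tailed t test.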

[2] = molecular target: T1, Tubulin (Homo sapiens); assay: Inhibition of tubulin polymerization in human U251 cells at 0.1 uM after 4 hrs by immunoblot analysis; type: cell-based; conditions: U-251; how it was run: as §1
[3] = test system: U-251; assay: Growth inhibition of human U251 cells at 10 uM after 24 hrs sulphorhodomine B colorimetric assay; type: functional, cell-based
[4] = test system: U-251; assay: Induction of methuosis in human U251 cells assessed as small cytoplasmic vacuolization and extensive blebbing of the plasma membrane at 2.5 uM after 4 hrs by phase contrast microscopy
[5] = test system: U-251; assay: Induction of methuosis in human U251 cells assessed as cytoplasmic vacuolization at 2.5 uM up to 48 hrs by phase contrast microscopy; type: functional, cell-based
How it was run: (§2)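 Live U251 cells seeded at 10^5 per 35 mm dish; fresh medium with compound added after 1 day, DMSO vehicle control. Phase-contrast images taken at set intervals after drug addition (4 h to 48 h). Vacuolization, blebbing, rounding and detachment scored by eye.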

[6] = test system: U-251; assay: Induction of methuosis in human U251 cells assessed as cytoplasmic vacuolization at 2.5 uM within 4 hrs by phase contrast microscopy; type: functional, cell-based; how it was run: as §2

Row | inhibition [1] | inhibition [2] | Structure (SMILES) | growth inhibition (GI) [3] | other results
1 | Active | inactive | CCCOC(=O)c1[nH]c2ccc(OC)cc2c1/C=C/C(=O)c1ccncc1 |  | 
2 | Active | inactive | COc1ccc2[nH]c(C(F)(F)F)c(/C=C/C(=O)c3ccncc3)c2c1 |  | 
3 |  |  | COc1ccc2[nH]c(C(=O)O)c(/C=C/C(=O)c3ccncc3)c2c1 | inactive | Activity [4]: Active
4 |  | inactive | CCCOc1ccc2[nH]c(C)c(/C=C/C(=O)c3ccncc3)c2c1 |  | 
5 |  | inactive | COc1ccc2[nH]c(C)c(/C=C/C(=O)c3ccncc3)c2c1 |  | 
6 | Active | inactive | CCOC(=O)c1[nH]c2ccc(OC)cc2c1/C=C/C(=O)c1ccncc1 |  | 
7 |  |  | NCc1ccc2[nH]cc(/C=C/C(=O)c3ccncc3)c2c1 | inactive | Activity [5]: inactive
8 |  |  | Cc1[nH]c2ccc(N)cc2c1/C=C/C(=O)c1ccncc1 | inactive | Activity [6]: inactive
9 |  |  | CCCCOc1ccc2[nH]c(C)c(/C=C/C(=O)c3ccncc3)c2c1 | inactive | Activity [5]: Active
